This passage reports Activity and IC50 results from ChEMBL document CHEMBL1177874, “Synthesis and in vitro anticancer screening of some novel 4-[2-amino-3-cyano-4-substituted-5,6,7,8-tetrahydroquinolin-1-(4H)-yl]benzenesulfonamides” (Eur J Med Chem, 2010).

The nature of the first assay: Cytotoxicity against mouse EAC cells assessed as non-viable cells at 10 ug/ml after 2 hrs by trypan blue exclusion assay. Format: functional, Ehrlich.
Conditions: not given
An outline of the steps: (§1)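 EAC cells drawn aseptically by needle aspiration of ascitic fluid from previously inoculated mice; suspension at 2.5 × 10^6 cells per ml. Test agents dissolved in DMSO (1 ml) at 100, 50, 25 and 10 µg, then diluted into the cell suspension. Incubation 2 h at 37 °C. Non-viable cell percentage counted by trypan blue exclusion. IC50 taken from the survival ratio versus concentration curve.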
For the molecule `N#CC1=C(N)N(c2ccc(S(N)(=O)=O)cc2)C2=C(CCCC2)C1c1cccs1` (stereo not given), the Activity amounted to 0%.

On to `N#CC1=C(N)N(c2ccc(S(N)(=O)=O)cc2)C2=C(CCCC2)[C@@H]1c1ccc2c(c1)OCO2`, for which the Activity stood at 100%.

For `N#CC1=C(N)N(c2ccc(S(N)(=O)=O)cc2)C2=C(CCCC2)C1/C=C/c1ccccc1` (stereo not given), the Activity was determined as 50%.

As for `N#CC1=C(N)N(c2ccc(S(N)(=O)=O)cc2)C2=C(CCCC2)C1c1cccc([N+](=O)[O-])c1` (stereo not given), the Activity is recorded as 0%.

Regarding `N#CC1=C(N)N(c2ccc(S(N)(=O)=O)cc2)C2=C(CCCC2)C1c1ccc(O)cc1` (stereo not given), the Activity is 20%.

For the molecule `COc1ccc(C2C(C#N)=C(N)N(c3ccc(S(N)(=O)=O)cc3)C3=C2CCCC3)cc1` (stereo not given), the Activity is reported as 50%.

`N#CC1=C(N)N(c2ccc(S(N)(=O)=O)cc2)C2=C(CCCC2)C1c1ccc([N+](=O)[O-])cc1` (stereo not given): the Activity was 0%.

For `COc1ccc(C2C(C#N)=C(N)N(c3ccc(S(N)(=O)=O)cc3)C3=C2CCCC3)c2ccccc12` (stereo not given), the Activity was found to be 0%.

Consider `N#CC1=C(N)N(c2ccc(S(N)(=O)=O)cc2)C2=C(CCCC2)C1c1ccc(Cl)cc1Cl` (stereo not given), for which the Activity turned out to be 0%.

Regarding `COc1cc(OC)c(C2C(C#N)=C(N)N(c3ccc(S(N)(=O)=O)cc3)C3=C2CCCC3)cc1OC` (stereo not given), the Activity came out at 0%.

In the case of `N#CC1=C(N)N(c2ccc(S(N)(=O)=O)cc2)C2=C(CCCC2)C1c1ccccc1O` (stereo not given), the Activity turned out to be 10%.

The next assay can be described thus: Cytotoxicity against mouse EAC cells assessed as non-viable cells at 100 ug/ml after 2 hrs by trypan blue exclusion assay. Format: functional, Ehrlich.
Conditions: not given
An outline of the steps:
as §1
For the molecule `N#CC1=C(N)N(c2ccc(S(N)(=O)=O)cc2)C2=C(CCCC2)C1c1cccs1` (stereo not given), the Activity stood at 20%.

For the molecule `N#CC1=C(N)N(c2ccc(S(N)(=O)=O)cc2)C2=C(CCCC2)[C@@H]1c1ccc2c(c1)OCO2`, the Activity is 100%.

In the case of `N#CC1=C(N)N(c2ccc(S(N)(=O)=O)cc2)C2=C(CCCC2)C1/C=C/c1ccccc1` (stereo not given), the Activity is listed as 70%.

In the case of `N#CC1=C(N)N(c2ccc(S(N)(=O)=O)cc2)C2=C(CCCC2)C1c1cccc([N+](=O)[O-])c1` (stereo not given), the Activity is on record as 12%.

As to `N#CC1=C(N)N(c2ccc(S(N)(=O)=O)cc2)C2=C(CCCC2)C1c1ccc(O)cc1` (stereo not given), the Activity worked out at 100%.

For the molecule `COc1ccc(C2C(C#N)=C(N)N(c3ccc(S(N)(=O)=O)cc3)C3=C2CCCC3)cc1` (stereo not given), the Activity worked out at 100%.

With `N#CC1=C(N)N(c2ccc(S(N)(=O)=O)cc2)C2=C(CCCC2)C1c1ccc([N+](=O)[O-])cc1` (stereo not given), the Activity came to 20%.

Regarding `COc1ccc(C2C(C#N)=C(N)N(c3ccc(S(N)(=O)=O)cc3)C3=C2CCCC3)c2ccccc12` (stereo not given), the Activity was 20%.

Take `N#CC1=C(N)N(c2ccc(S(N)(=O)=O)cc2)C2=C(CCCC2)C1c1ccc(Cl)cc1Cl` (stereo not given): the Activity stood at 70%.

As to `COc1cc(OC)c(C2C(C#N)=C(N)N(c3ccc(S(N)(=O)=O)cc3)C3=C2CCCC3)cc1OC` (stereo not given), the Activity is 100%.

`N#CC1=C(N)N(c2ccc(S(N)(=O)=O)cc2)C2=C(CCCC2)C1c1ccccc1O` (stereo not given): the Activity is listed as 100%.

The nature of a further assay: Cytotoxicity against mouse EAC cells assessed as non-viable cells at 25 ug/ml after 2 hrs by trypan blue exclusion assay. It is filed as functional, Ehrlich.
Conditions: not given
An outline of the steps: as §1
On to `N#CC1=C(N)N(c2ccc(S(N)(=O)=O)cc2)C2=C(CCCC2)C1c1cccs1` (stereo not given), for which the Activity is reported as 5%.

For `N#CC1=C(N)N(c2ccc(S(N)(=O)=O)cc2)C2=C(CCCC2)[C@@H]1c1ccc2c(c1)OCO2`, the Activity is 100%.

Turning to `N#CC1=C(N)N(c2ccc(S(N)(=O)=O)cc2)C2=C(CCCC2)C1/C=C/c1ccccc1` (stereo not given), the Activity was found to be 70%.

For `N#CC1=C(N)N(c2ccc(S(N)(=O)=O)cc2)C2=C(CCCC2)C1c1cccc([N+](=O)[O-])c1` (stereo not given), the Activity stood at 1%.

As for `N#CC1=C(N)N(c2ccc(S(N)(=O)=O)cc2)C2=C(CCCC2)C1c1ccc(O)cc1` (stereo not given), the Activity came out at 42%.

Consider `COc1ccc(C2C(C#N)=C(N)N(c3ccc(S(N)(=O)=O)cc3)C3=C2CCCC3)cc1` (stereo not given), for which the Activity stood at 90%.

As for `N#CC1=C(N)N(c2ccc(S(N)(=O)=O)cc2)C2=C(CCCC2)C1c1ccc([N+](=O)[O-])cc1` (stereo not given), the Activity came to 5%.

For `COc1ccc(C2C(C#N)=C(N)N(c3ccc(S(N)(=O)=O)cc3)C3=C2CCCC3)c2ccccc12` (stereo not given), the Activity is given as 5%.

Take `N#CC1=C(N)N(c2ccc(S(N)(=O)=O)cc2)C2=C(CCCC2)C1c1ccc(Cl)cc1Cl` (stereo not given): the Activity is 50%.

As for `COc1cc(OC)c(C2C(C#N)=C(N)N(c3ccc(S(N)(=O)=O)cc3)C3=C2CCCC3)cc1OC` (stereo not given), the Activity is on record as 0%.

Consider `N#CC1=C(N)N(c2ccc(S(N)(=O)=O)cc2)C2=C(CCCC2)C1c1ccccc1O` (stereo not given), for which the Activity is on record as 40%.

A short description of another assay: Cytotoxicity against mouse EAC cells after 2 hrs by trypan blue exclusion assay. The conditions noted are these: Ehrlich. It is filed as functional, cell-based. An outline of the steps:
as §1
Molecule `N#CC1=C(N)N(c2ccc(S(N)(=O)=O)cc2)C2=C(CCCC2)C1c1cccs1` (stereo not given) yielded an IC50 greater than 100 µg/mL.

Take `N#CC1=C(N)N(c2ccc(S(N)(=O)=O)cc2)C2=C(CCCC2)[C@@H]1c1ccc2c(c1)OCO2`: the IC50 is less than 22.2 µM.

`N#CC1=C(N)N(c2ccc(S(N)(=O)=O)cc2)C2=C(CCCC2)C1/C=C/c1ccccc1` (stereo not given) showed an IC50 of 23.1 µM.

Molecule `N#CC1=C(N)N(c2ccc(S(N)(=O)=O)cc2)C2=C(CCCC2)C1c1cccc([N+](=O)[O-])c1` (stereo not given) registered an IC50 greater than 100 µg/mL.

Consider `N#CC1=C(N)N(c2ccc(S(N)(=O)=O)cc2)C2=C(CCCC2)C1c1ccc(O)cc1` (stereo not given), for which half-maximal inhibition (IC50) required 82.9 µM.

As for `COc1ccc(C2C(C#N)=C(N)N(c3ccc(S(N)(=O)=O)cc3)C3=C2CCCC3)cc1` (stereo not given), half-maximal inhibition (IC50) required 22.9 µM.

`N#CC1=C(N)N(c2ccc(S(N)(=O)=O)cc2)C2=C(CCCC2)C1c1ccc([N+](=O)[O-])cc1` (stereo not given) returned an IC50 greater than 100 µg/mL.

Molecule `COc1ccc(C2C(C#N)=C(N)N(c3ccc(S(N)(=O)=O)cc3)C3=C2CCCC3)c2ccccc12` (stereo not given) yielded an IC50 greater than 100 µg/mL.

Regarding `N#CC1=C(N)N(c2ccc(S(N)(=O)=O)cc2)C2=C(CCCC2)C1c1ccc(Cl)cc1Cl` (stereo not given), 105 µM corresponded to half-maximal inhibition (IC50).

The molecule `COc1cc(OC)c(C2C(C#N)=C(N)N(c3ccc(S(N)(=O)=O)cc3)C3=C2CCCC3)cc1OC` (stereo not given) yielded an IC50 of 101 µM.

In turn, `N#CC1=C(N)N(c2ccc(S(N)(=O)=O)cc2)C2=C(CCCC2)C1c1ccccc1O` (stereo not given) registered an IC50 of 118 µM.

Another assay is described as follows: Cytotoxicity against mouse EAC cells assessed as non-viable cells at 50 ug/ml after 2 hrs by trypan blue exclusion assay.
Conditions: not given
Format: functional, Ehrlich. An outline of the steps:
as §1
In the case of `N#CC1=C(N)N(c2ccc(S(N)(=O)=O)cc2)C2=C(CCCC2)C1c1cccs1` (stereo not given), the Activity stood at 10%.

For the molecule `N#CC1=C(N)N(c2ccc(S(N)(=O)=O)cc2)C2=C(CCCC2)[C@@H]1c1ccc2c(c1)OCO2`, the Activity worked out at 100%.

Consider `N#CC1=C(N)N(c2ccc(S(N)(=O)=O)cc2)C2=C(CCCC2)C1/C=C/c1ccccc1` (stereo not given), for which the Activity is 90%.

In the case of `N#CC1=C(N)N(c2ccc(S(N)(=O)=O)cc2)C2=C(CCCC2)C1c1cccc([N+](=O)[O-])c1` (stereo not given), the Activity is 2%.

Turning to `N#CC1=C(N)N(c2ccc(S(N)(=O)=O)cc2)C2=C(CCCC2)C1c1ccc(O)cc1` (stereo not given), the Activity was 60%.

Take `COc1ccc(C2C(C#N)=C(N)N(c3ccc(S(N)(=O)=O)cc3)C3=C2CCCC3)cc1` (stereo not given): the Activity is listed as 100%.

With `N#CC1=C(N)N(c2ccc(S(N)(=O)=O)cc2)C2=C(CCCC2)C1c1ccc([N+](=O)[O-])cc1` (stereo not given), the Activity is reported as 10%.

`COc1ccc(C2C(C#N)=C(N)N(c3ccc(S(N)(=O)=O)cc3)C3=C2CCCC3)c2ccccc12` (stereo not given): the Activity came out at 10%.

Turning to `N#CC1=C(N)N(c2ccc(S(N)(=O)=O)cc2)C2=C(CCCC2)C1c1ccc(Cl)cc1Cl` (stereo not given), the Activity was 50%.

For `COc1cc(OC)c(C2C(C#N)=C(N)N(c3ccc(S(N)(=O)=O)cc3)C3=C2CCCC3)cc1OC` (stereo not given), the Activity amounted to 50%.

Regarding `N#CC1=C(N)N(c2ccc(S(N)(=O)=O)cc2)C2=C(CCCC2)C1c1ccccc1O` (stereo not given), the Activity is reported as 50%.
